In ChEMBL document CHEMBL1148638, “Aminopyridine-based c-Jun N-terminal kinase inhibitors with cellular activity and minimal cross-kinase activity” (J Med Chem, 2006):

Key:
[1] = target: Mitogen-activated protein kinase 9 (Homo sapiens, UniProt P45984); assay: Inhibition of JNK2-mediated ATF2 phosphorylation
[2] = target: Mitogen-activated protein kinase 8 (Homo sapiens, UniProt P45983); assay: Inhibition of JNK1-mediated ATF2 phosphorylation
[3] = target: c-Jun N-terminal kinase, JNK (Homo sapiens, UniProt P45983+P53779+P45984); assay: Inhibition of cJun phosphorylation in HepG2 cell line
[4] = Oral bioavailability in Sprague-Dawley rat; type: ADME, organism-based; conditions: in vivo
[5] = target: Mitogen-activated protein kinase 10 (Homo sapiens, UniProt P53779); assay: Inhibition of JNK3-mediated ATF2 phosphorylation
Mitogen-activated protein kinase 10, sequence (P53779 whole entry): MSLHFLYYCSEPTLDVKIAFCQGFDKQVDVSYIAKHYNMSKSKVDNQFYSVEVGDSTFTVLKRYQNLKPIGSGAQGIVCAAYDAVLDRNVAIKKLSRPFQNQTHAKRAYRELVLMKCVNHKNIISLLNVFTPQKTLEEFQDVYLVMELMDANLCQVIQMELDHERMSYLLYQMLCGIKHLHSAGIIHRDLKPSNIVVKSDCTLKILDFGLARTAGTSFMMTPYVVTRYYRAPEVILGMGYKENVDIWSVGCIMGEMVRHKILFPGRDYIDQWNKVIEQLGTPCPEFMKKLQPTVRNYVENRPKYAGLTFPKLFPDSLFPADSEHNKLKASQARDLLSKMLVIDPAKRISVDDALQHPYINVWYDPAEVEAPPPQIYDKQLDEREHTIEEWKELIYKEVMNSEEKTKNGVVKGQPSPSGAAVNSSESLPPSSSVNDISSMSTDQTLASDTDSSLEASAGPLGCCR

[6] = Half life in po dosed Sprague-Dawley rat; type: ADME, organism-based; conditions: in vivo
Procedure, shortened: (§1)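 Sprague-Dawley rats were dosed orally. Oral half-life is reported in hours and Cmax as the maximum plasma concentration in µM. AUC is total oral exposure from t = 0 to t = ∞, in µg·h/mL.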

[7] = target: T1, Calcium/calmodulin-dependent protein kinase type IV (Homo sapiens, UniProt Q16566); assay: Inhibition of CaMK4
T1 sequence (Q16566 whole entry): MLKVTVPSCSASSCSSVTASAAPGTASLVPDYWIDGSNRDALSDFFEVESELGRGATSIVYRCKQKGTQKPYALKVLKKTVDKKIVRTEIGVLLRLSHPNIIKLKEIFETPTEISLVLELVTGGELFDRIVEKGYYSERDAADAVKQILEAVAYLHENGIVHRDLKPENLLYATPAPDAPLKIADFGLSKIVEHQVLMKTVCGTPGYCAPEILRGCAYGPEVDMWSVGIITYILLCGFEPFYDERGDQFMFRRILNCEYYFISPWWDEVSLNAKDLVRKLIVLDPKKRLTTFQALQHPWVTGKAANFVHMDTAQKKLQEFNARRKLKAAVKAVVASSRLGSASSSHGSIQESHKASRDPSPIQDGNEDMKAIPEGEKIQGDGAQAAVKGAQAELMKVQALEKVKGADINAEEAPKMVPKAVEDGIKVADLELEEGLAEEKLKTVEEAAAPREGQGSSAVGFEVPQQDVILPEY
Procedure, shortened: (§2)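 Recombinant kinases were commercial, or baculovirus-expressed and purified by His-tag or GST affinity. Each was incubated 1 h with biotinylated substrate peptide (2 µM), γ-[33P]-ATP (5 µM) and inhibitor (3-10000 nM, 2% DMSO) in 25 mM Hepes pH 7.5, 10 mM MgCl2, Na3VO4. Reactions were stopped with EDTA/NaCl and read by streptavidin FlashPlate capture. IC50 came from titrations, converted to Ki by Cheng-Prusoff.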

[8] = target: Activated CDC42 kinase 1 (Homo sapiens, UniProt Q07912); assay: Inhibition of CDC42; procedure, shortened: as §2
Activated CDC42 kinase 1, sequence (Q07912 whole entry): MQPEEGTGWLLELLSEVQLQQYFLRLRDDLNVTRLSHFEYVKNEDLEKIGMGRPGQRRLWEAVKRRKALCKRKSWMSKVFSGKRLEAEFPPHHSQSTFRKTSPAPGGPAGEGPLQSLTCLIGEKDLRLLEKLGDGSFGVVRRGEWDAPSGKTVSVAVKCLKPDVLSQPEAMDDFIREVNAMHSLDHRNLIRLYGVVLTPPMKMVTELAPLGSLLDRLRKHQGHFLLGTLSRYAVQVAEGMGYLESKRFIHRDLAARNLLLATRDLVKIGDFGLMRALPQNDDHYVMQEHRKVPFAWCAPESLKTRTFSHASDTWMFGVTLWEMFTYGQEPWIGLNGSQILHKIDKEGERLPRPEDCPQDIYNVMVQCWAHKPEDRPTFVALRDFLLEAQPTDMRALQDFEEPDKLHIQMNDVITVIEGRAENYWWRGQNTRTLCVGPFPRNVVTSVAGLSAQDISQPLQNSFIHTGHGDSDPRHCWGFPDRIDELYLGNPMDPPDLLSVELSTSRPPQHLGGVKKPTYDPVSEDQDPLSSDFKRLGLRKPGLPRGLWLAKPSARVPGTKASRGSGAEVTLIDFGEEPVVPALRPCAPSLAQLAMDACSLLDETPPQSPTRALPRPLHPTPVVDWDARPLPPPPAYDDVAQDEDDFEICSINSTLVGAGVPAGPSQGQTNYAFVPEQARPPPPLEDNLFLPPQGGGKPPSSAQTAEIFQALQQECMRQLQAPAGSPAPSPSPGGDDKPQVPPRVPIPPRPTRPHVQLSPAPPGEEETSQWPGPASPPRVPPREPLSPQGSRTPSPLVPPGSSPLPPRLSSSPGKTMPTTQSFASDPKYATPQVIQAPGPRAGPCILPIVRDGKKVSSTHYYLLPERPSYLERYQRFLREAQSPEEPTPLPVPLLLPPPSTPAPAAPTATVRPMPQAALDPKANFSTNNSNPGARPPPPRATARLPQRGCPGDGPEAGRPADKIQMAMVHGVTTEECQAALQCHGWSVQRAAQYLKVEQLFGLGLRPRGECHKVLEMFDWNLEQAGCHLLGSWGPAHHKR

[9] = Tmax in po dosed Sprague-Dawley rat; type: ADME, organism-based; conditions: in vivo
[10] = Volume of distribution in iv dosed Sprague-Dawley rat; type: ADME, organism-based; conditions: in vivo, read-out: Vdss
[11] = Volume of distribution at steady state in iv dosed Sprague-Dawley rat; type: ADME, organism-based; conditions: in vivo, read-out: Vss
[12] = target: T2, Serine/threonine-protein kinase Sgk1 (Homo sapiens, UniProt O00141); assay: Inhibition of SGK
T2 sequence (O00141 whole entry): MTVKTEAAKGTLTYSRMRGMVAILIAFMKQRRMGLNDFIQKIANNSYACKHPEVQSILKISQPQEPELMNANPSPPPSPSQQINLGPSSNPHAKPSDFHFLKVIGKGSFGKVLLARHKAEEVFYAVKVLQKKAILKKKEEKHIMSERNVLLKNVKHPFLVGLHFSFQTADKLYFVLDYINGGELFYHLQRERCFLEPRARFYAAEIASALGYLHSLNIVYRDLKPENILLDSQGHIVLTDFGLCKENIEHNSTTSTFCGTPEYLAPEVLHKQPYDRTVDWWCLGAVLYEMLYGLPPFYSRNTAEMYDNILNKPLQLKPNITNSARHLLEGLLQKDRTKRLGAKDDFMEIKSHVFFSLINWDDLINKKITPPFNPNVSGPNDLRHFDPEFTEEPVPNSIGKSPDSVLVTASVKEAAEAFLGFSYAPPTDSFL

[13] = AUC in iv dosed Sprague-Dawley rat; type: ADME, organism-based; conditions: plasma
Procedure, shortened: (§3)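 Sprague-Dawley rats received 5 mg/kg intravenously. Half-life is reported in hours. AUC is total drug exposure after iv dosing, from t = 0 to t = ∞, in µg·h/mL.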

[14] = AUC in po dosed Sprague-Dawley rat; type: ADME, organism-based; conditions: plasma; procedure, shortened: as §1
[15] = Cmax in po dosed Sprague-Dawley rat; type: ADME, organism-based; design: route oral; conditions: in vivo; procedure, shortened: as §1
[16] = Half life in iv dosed Sprague-Dawley rat; type: ADME, organism-based; conditions: in vivo; procedure, shortened: as §3
[17] = Plasma clearance in iv dosed Sprague-Dawley rat; type: ADME, organism-based

Mitogen-activated protein kinase 9, sequence (P45984 whole entry): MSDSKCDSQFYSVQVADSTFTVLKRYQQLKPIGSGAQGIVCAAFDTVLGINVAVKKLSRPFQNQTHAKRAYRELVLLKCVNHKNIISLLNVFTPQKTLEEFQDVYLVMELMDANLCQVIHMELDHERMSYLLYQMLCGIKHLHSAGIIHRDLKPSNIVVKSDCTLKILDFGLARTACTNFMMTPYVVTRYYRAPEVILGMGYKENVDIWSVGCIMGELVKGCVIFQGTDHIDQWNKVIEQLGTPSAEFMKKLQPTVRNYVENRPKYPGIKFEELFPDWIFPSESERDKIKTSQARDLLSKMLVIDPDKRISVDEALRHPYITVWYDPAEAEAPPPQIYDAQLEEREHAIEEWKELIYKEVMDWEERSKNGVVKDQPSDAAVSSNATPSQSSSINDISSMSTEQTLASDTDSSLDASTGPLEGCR
Mitogen-activated protein kinase 8, sequence (P45983 whole entry): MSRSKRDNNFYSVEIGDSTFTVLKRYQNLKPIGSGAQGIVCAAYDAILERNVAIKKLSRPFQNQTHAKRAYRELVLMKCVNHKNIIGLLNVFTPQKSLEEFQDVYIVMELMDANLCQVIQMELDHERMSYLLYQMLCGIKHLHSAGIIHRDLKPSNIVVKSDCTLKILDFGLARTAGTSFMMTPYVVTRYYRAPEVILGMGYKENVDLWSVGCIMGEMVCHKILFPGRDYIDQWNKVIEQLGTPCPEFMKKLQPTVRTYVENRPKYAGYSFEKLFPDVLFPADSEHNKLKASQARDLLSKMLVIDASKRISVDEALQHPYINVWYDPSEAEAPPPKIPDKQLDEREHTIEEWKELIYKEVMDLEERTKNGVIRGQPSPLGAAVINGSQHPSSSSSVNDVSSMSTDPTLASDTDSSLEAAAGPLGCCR

Structure (SMILES) | IC50 [1] [µM] | IC50 [2] [µM] | further results
CCOc1nc(NC(=O)Cc2ccccc2C)cc(N)c1C#N | 0.74 | 0.4 | 
CCOc1nc(NC(=O)CN2CCOCC2)cc(N)c1C#N | 1.2 | 0.27 | 
CCOc1nc(NCCc2cc(OC)ccc2OC)cc(N)c1C#N | > 10 | > 10 | 
CCOc1nc(NC(=O)Cc2ccc(C)cc2)cc(N)c1C#N | 0.36 | 0.19 | EC50 [3]: 3.4 µM
CCOc1nc(NC(=O)Cc2cccc(OC)c2)cc(N)c1C#N | 0.31 | 0.21 | EC50 [3]: 2.5 µM
CCOc1nc(NC(=O)Cc2ccc(Cl)cc2)cc(N)c1C#N | 0.61 | 0.58 | 
CCOc1nc(NC(=O)Cc2cc(OC)c([N+](=O)[O-])cc2OC)cc(N)c1C#N | 0.1 | 0.069 | EC50 [3]: 0.91 µM
CCCCNC(=O)C1CCN(CC(=O)Nc2cc(N)c(C#N)c(OCC)n2)CC1 | 0.18 | 0.069 | EC50 [3]: > 10 µM
CCOc1nc(NC(=O)Cc2cc(OC)c(NC(C)=O)cc2OC)cc(N)c1C#N | 0.026 | 0.035 | EC50 [3]: 0.28 µM
CCOc1nc(NC(=O)CN2CCC(O)CC2)cc(N)c1C#N | 0.64 | 0.3 | 
CCOc1cccc(NC(C)=O)n1 | > 10 |  | 
COc1ccc(OC)c(CC(=O)Nc2cc(N)c(C#N)c(OCCO)n2)c1 | 0.24 | 0.074 | EC50 [3]: 1.6 µM
CCCCC(=O)Nc1nc(OCC)c(C#N)c(N)c1Cl | > 10 | > 10 | 
CCCCC(=O)N(C)c1cc(N)c(C#N)c(OCC)n1 | > 10 | > 10 | 
CCOc1nc(NC(=O)Cc2cccc(Cl)c2)cc(N)c1C#N | 0.9 | 0.3 | 
CCOc1nc(NC(=O)Cc2ccccc2OC)cc(N)c1C#N | 0.26 | 0.12 | EC50 [3]: 1.4 µM
COc1ccc(OC)c(CC(=O)Nc2cc(N)c(C#N)cn2)c1 | 5.1 | 2.6 | 
CCCCN(CCCC)CC(=O)Nc1cc(N)c(C#N)c(OCC)n1 | > 10 | 3.5 | 
CCOc1nc(NC(=O)Cc2ccccc2)cc(N)c1C#N | 0.77 | 0.57 | 
CCOc1nc(NC(=O)Cc2cc(OC)c(S(C)(=O)=O)cc2OC)cc(N)c1Cl |  |  | bioavailability [4]: 49%; Ki [5]: 0.061 µM; half-life [6]: 2.1 h; Ki [7]: > 8.6 µM; Ki [8]: > 9.5 µM; Tmax [9]: 0.67 h; Vd [10]: 2 L/kg; Vd [11]: 1.6 L/kg; Ki [12]: > 9.4 µM; AUC [13]: 3000 ng·h/mL; AUC [14]: 1500 ng·h/mL; Cmax [15]: 1420 nM; half-life [16]: 0.8 h; clearance [17]: 28.3 mL/min/kg
CCOc1nc(NC(=O)Cc2cc(OC)c(S(C)(=O)=O)cc2OC)cc(N)c1C#N |  |  | bioavailability [4]: 31%; Ki [5]: 0.072 µM; half-life [6]: 1.5 h; Ki [7]: > 8.6 µM; Ki [8]: > 9.5 µM; Tmax [9]: 0.5 h; Vd [10]: 4.7 L/kg; Vd [11]: 1.5 L/kg; Ki [12]: > 9.4 µM; AUC [13]: 3500 ng·h/mL; AUC [14]: 1100 ng·h/mL; Cmax [15]: 1360 nM; half-life [16]: 2 h; clearance [17]: 25 mL/min/kg
COCCOc1nc(NC(=O)Cc2cc(OC)ccc2OC)cc(N)c1C#N | 0.27 | 0.11 | EC50 [3]: 1.4 µM
CCOc1nc(NC(=O)Cc2ccccc2Cl)cc(N)c1C#N | 4.9 | 1.1 | 
COc1cc(S(C)(=O)=O)c(OC)cc1CC(=O)Nc1cc(N)c(C#N)c(OC(C)C)n1 |  |  | bioavailability [4]: 5.7%; half-life [6]: 2.9 h; Ki [7]: > 8.6 µM; Ki [8]: > 9.5 µM; Tmax [9]: 0.75 h; Vd [10]: 8.6 L/kg; Vd [11]: 1.6 L/kg; Ki [12]: > 9.4 µM; AUC [13]: 2200 ng·h/mL; AUC [14]: 120 ng·h/mL; Cmax [15]: 80 nM; half-life [16]: 2 h; clearance [17]: 50 mL/min/kg
CCOc1nc(NC(=O)Cc2cc(Br)ccc2Br)cc(N)c1C#N | > 10 | 3 | 
COc1ccc(OC)c(CC(=O)Nc2cc(N)c(C#N)c(OCCS(C)(=O)=O)n2)c1 | 0.74 | 0.4 | 
CCOc1nc(NC(=O)Cc2cc(OC)c(Br)cc2OC)cc(N)c1C#N | 0.16 |  | EC50 [3]: 0.89 µM
CCCN(CCO)CC(=O)Nc1cc(N)c(C#N)c(OCC)n1 | 0.74 | 0.16 | EC50 [3]: 5.5 µM
CCOc1nc(NC(=O)CN2CCCCC2)cc(N)c1C#N | 3.4 | 0.51 | 
CCOc1nc(NC(=O)Cc2ccc(OC)cc2)cc(N)c1C#N | 0.274 | 0.18 | EC50 [3]: 1.4 µM

The next lines start with results.

IC50 [1] [µM] | IC50 [2] [µM] | Structure (SMILES) | further results
0.79 | 0.42 | CCOc1nc(NC(=O)Cc2cccc(C)c2)cc(N)c1C#N | 
> 10 | 4.4 | CCOc1nc(NC(=O)Cc2cc(C)ccc2C)cc(N)c1C#N | 
> 10 | > 10 | CC(=O)Nc1cc(N)c(C#N)c(OCCN(C)C)n1 | 
8.4 | 4 | CCOc1nc(NC(=O)C(C)C)cc(N)c1C#N | 
3 | 0.91 | CC(=O)Nc1cc(N)c(C#N)c(NC(C)C)n1 | 
6.3 | 2.7 | CCOc1nc(NC(=O)CN(CC)CC)cc(N)c1C#N | 
> 10 | > 10 | CCCc1nc(NC(C)=O)cc(N)c1C#N | 
3.5 | 1.4 | CCOc1nc(NC(=O)CC(C)C)cc(N)c1C#N | 
4.9 | 4.8 | CC(=O)Nc1cc(N)c(C#N)c(OCCC(=O)O)n1 | 
4.5 | 2.2 | COc1nc(NC(C)=O)cc(N)c1C#N | 
> 10 | > 10 | CCNC(=O)Nc1cc(N)c(C#N)c(OCC)n1 | 
> 10 | > 10 | CCOc1nc(NC(=O)OC)cc(N)c1C#N | 
> 10 | 6.3 | CCCCNCC(=O)Nc1cc(N)c(C#N)c(OCC)n1 | 
> 10 | > 10 | CCOc1nc(NC(C)=O)cc(C)c1C#N | 
2.9 | 0.89 | CC(=O)Nc1cc(N)c(C#N)c(OC2CCOC2)n1 (stereo unspecified) | 
0.13 | 0.087 | CCOc1nc(NC(=O)CN2CCC(C(=O)NC(C)C)CC2)cc(N)c1C#N | EC50 [3]: 3.9 µM
> 10 | 8.9 | CCCCSc1nc(NC(C)=O)cc(N)c1C#N | 
0.69 | 0.35 | CCCCC(=O)Nc1cc(N)c(C#N)c(OCC)n1 | 
> 10 | > 10 | CCOc1cc(NC(C)=O)nc(N)c1C#N | 
0.47 | 0.31 | CC(=O)Nc1cc(N)c(C#N)c(OC(C)C)n1 | 
4.66 | 2.1 | CCCCOc1nc(NC(C)=O)cc(N)c1C#N | 
> 10 | 2.4 | CCNc1nc(NC(C)=O)cc(N)c1C#N | 
> 10 | 1.7 | COc1ccc(OC)c(CC(=O)Nc2cc(N)c(C#N)c(Br)n2)c1 | 
